Holding throughout (assay type): functional
For one test, the species on record is Homo sapiens. The experiment in a line: Inhibition of platelet aggregation induced by arachidonic acid(AA) in human platelet-rich plasma. The settings on record: read-out: I50. In short, it runs like this:
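Human platelet-rich plasma; aggregation triggered by arachidonic acid. Potency is expressed as the I50 (concentration giving 50% inhibition), reported as mean ± SEM or as mean ± range when n = 2.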

The test system of test [1] is Cavia porcellus. The test is described as follows: Percent inhibition of increase in pulmonary resistance was measured on arachidonic acid induced bronchoconstriction in the anesthetized guinea pig after 10 min. In short, it runs like this:
(§1)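 Anesthetized guinea pigs received the test agent at 1 mg/kg iv. Arachidonic acid (0.5 mg/kg iv) injections were given as challenge. Rises in pulmonary resistance were recorded, and percent inhibition was scored at 3, 10 and 30 min. Values are mean ± SEM, n = 3–5 animals.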

The test system of test [2] is Cavia porcellus. The test is described as follows: Percent inhibition of increase in pulmonary resistance was measured on arachidonic acid induced bronchoconstriction in the anesthetized guinea pig after 30 min. A digest of the protocol: as §1
For test [3], the system named is Cavia porcellus. The test is described as follows: Percent inhibition of increase in pulmonary resistance was measured on arachidonic acid induced bronchoconstriction in the anesthetized guinea pig after 3 min. In short, it runs like this: as §1

pIC50: −log10 of the molar value.

Regarding `CCCCC[C@H](O)/C=C/C1C(C/C=C\CCCC(=O)O)C2OC1C1OC21` (some centres not stated), the pIC50 in the test filed under Homo sapiens was 4.82.
Consider `O=C(O)CCC/C=C\CC1C(/C=C/[C@@H](O)C2CCCCC2)C2OC1C1OC21` (some centres not stated), for which, in the test listed under Homo sapiens, the pIC50 is 5.28.
Take `CC1([C@H](O)/C=C/C2C(C/C=C\CCCC(=O)O)C3OC2C2OC32)CCCCC1` (some centres not stated): the Inhibition in the test on Cavia porcellus [1] is reported as 67%; with Cavia porcellus [2], 22%; in the test with Cavia porcellus [3], 85%. Moreover, the pIC50 in the test filed under Homo sapiens was 6.28.
The like results for `O=C(O)CCC/C=C\C[C@@H]1[C@H](CNNC(=O)Nc2ccccc2)[C@H]2CC[C@H]1O2` were, in that order, 98%, 96%, 97% and 7.70.
`O=C(O)CCC/C=C\CC1C(/C=C/[C@@H](O)CCc2ccccc2)C2OC1C1OC21` (some centres not stated): the pIC50 in the test filed under Homo sapiens was 5.80.
With `CCCCC(C)(C)[C@H](O)/C=C/C1C(C/C=C\CCCC(=O)O)C2OC1C1OC21` (some centres not stated), the pIC50 in the test listed under Homo sapiens was 5.66.
Same read-out and setting: with `O=C(O)CCC/C=C\CC1C(/C=C/[C@H](O)C2CCCCC2)C2OC1C1OC21` (some centres not stated) the figure was 4.77.
Turning to `O=C(O)CCC/C=C\CC1C(/C=C/[C@@H](O)CCc2ccc(O)cc2)C2OC1C1OC21` (some centres not stated), the results for the Inhibition in the test on Cavia porcellus [1], in the test with Cavia porcellus [2] and with Cavia porcellus [3] were 83%, 46% and 90%, respectively. Further, the pIC50 in the test filed under Homo sapiens is 6.57.
Turning to `COc1ccc2c(c1)c(CC(=O)O)c(C)n2C(=O)c1ccc(Cl)cc1` [INDOMETHACIN], the pIC50 in the test listed under Homo sapiens is 5.22.
For the molecule `O=C(O)COc1ccc(CCNS(=O)(=O)c2ccccc2)cc1` [SULOTROBAN], the Inhibition in the test with Cavia porcellus [1] worked out at 82%; in the test on Cavia porcellus [2] it was 40%; in the test with Cavia porcellus [3] it was 89%. Besides, in the test listed under Homo sapiens, the pIC50 is 4.41.

These data come from ChEMBL document CHEMBL1124110, “Synthesis and pharmacological evaluation of 5,6-exo-epoxy-7-oxabicyclo[2.2.1]heptane derivatives” (J Med Chem, 1988).
